Rows were chosen to be rich in hits. Some 2.3% of all compounds tested hit in one or more screens of this group.
TWEAK-Fn14 inh: TWEAK-Fn14 signaling inhibition. TWEAK-stimulated Fn14 reporter cells, luciferase luminescence, 8 h. inhibition, % at 10 µM. actives 2% (n = 360,000); in the data active = inhibition above about 50%
LGR2 antag: blocks bursicon-induced cAMP signaling via Drosophila LGR2 | actives 0.35% (n = 380,000) | AID 720647 | HEK293 LGR2, CRE-luciferase, bursicon-stimulated, 4 h | inhibition, % at 9.99 µM;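 active = drop in luminescence signal, shown as inhibition above about 50% in the replicate tests, limit read from the data, passing the limit was not always enough; inconclusive = probably only some replicates passing the limit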;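 note: agonist challenge used bursicon conditioned medium at about half maximal strength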
TROY signal inh: blocks TROY-dependent signaling in reporter cells | AID 1347056 | actives 0.98% (n = 360,000) | Q293 LMP1-TROYcd NF-kB luciferase reporter, 4 h | inhibition, % at 10 µM;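 active = compounds whose plate-normalised and pattern-corrected inhibition of the luciferase reporter signal at the single screening dose is 50% or more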
FN deposit inh: fibronectin deposition inhibition. AH1F fibroblasts, Alexa488-fibronectin deposition fluorescence, overnight. inhibition, % at 12.6 µM. actives 0.086% (n = 350,000);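 active = mean inhibition across replicates of 30% or more, regardless of how many single replicates reach that level; inconclusive = mean under 30% yet at least half of replicates reach 30%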;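 note: positive control wells lacked labelled fibronectin entirely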
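Material: AH1F fibroblast monolayer depositing Alexa488-labelled fibronectin into matrix / Amount: 10000 AH1F cells per well / Signal: fluorescence 485/525 nm / Medium: DMEM, 2% serum / Compound: single dose, pinned / Incubation: 1 h cell adhesion before compound, then overnight fibronectin incubation / Reagent: Alexa488-FN, 24 nM final / Read-out: inhibition of fibronectin deposition signal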
EWS-Fli block: blocks EWS/Fli oncoprotein-driven transcription; inhibition, % at 12.6 µM; actives 0.67% (n = 350,000); AID 651661; A673 NR0B1-luciferase reporter, viability-normalised;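 active = mean inhibition of at least 50% after viability correction, with every replicate also passing that limit; inconclusive = mean reaches 50% but only one of two replicates passes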;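 note: firefly luciferase signal divided by Alamar Blue viability fluorescence both relative to DMSO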
XiGFP reactiv: reactivates the inactive X chromosome in mouse fibroblasts; AID 743238; actives 0.055% (n = 360,000); XiGFP mouse fibroblasts, % GFP-positive cells imaging, 3 d; cells co-treated with 5-aza-dC sensitizer; scaled so ellipticine positive control = 100%; activation, % at 7.58 µM;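 active = mean normalized replicate activation at least 10% and every replicate at or above 10%; inconclusive = only one of the two criteria met; inactive = mean below 10% and not all replicates reach 10%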;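 note: 0% = median of on-plate neutral control wells and 100% = ellipticine 6 µM median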
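Material: SV40-immortalized XiGFP fibroblast cells, line 68-5-11 | Buffer or medium: DMEM containing 5-aza-dC | Dosing: One concentration, pinned | Times: 3 d treatment, 15 min room-temperature fixation | Controls: Ellipticine 6 µM positive control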
The depositor's hits bear a star; ? = inconclusive; / = not tested or not shown.

SMILES	TWEAK-Fn14 inh	LGR2 antag	TROY signal inh	FN deposit inh	EWS-Fli block	XiGFP reactiv
COc1ccc(CN(C)C[C@@H]2Oc3c(NC(=O)Nc4ccc(F)cc4)cccc3C(=O)N([C@@H](C)CO)C[C@H]2C)cc1	/	-10	/	/	28	0
N#C[C@H]1[C@H](c2ccccc2C2=CCCCC2)[C@@H](CO)N1C(=O)C1CCOCC1	/	-13	/	-7	0	0
COc1ccc(C(C#N)=C2C=CC(=NO)C=C2)cc1	40	-10	24	6	6	0
Cc1cccc(/C=C\c2nc3ccccc3c(=O)[nH]2)c1	29	-8	-19	2	26	0
C[C@@H]1CCCCO[C@@H](CN(C)CC2CC2)[C@@H](C)CN([C@H](C)CO)C(=O)c2cc(NC(=O)c3ccncc3)ccc2O1	/	-8	/	/	-6	0
O=c1oc2cc(O)c(Cl)cc2c2ccccc12	5	-5	-4	2	/	0
Cc1cc(-c2ccc(C)c(S(=O)(=O)NCc3ccc(Br)cc3)c2)on1	65*	15	32	12	2	0
O=C(O)CCCN1C(=O)/C(=C\C(Cl)=C\c2ccccc2)SC1=S	102*	-5	26	10	?	0
CCn1cc(S(=O)(=O)Nc2ccc3c(c2)OCCO3)cn1	88*	25	86*	-2	40	0
Cc1noc(C)c1S(=O)(=O)Nc1ccc2c(c1)C(=O)N([C@@H](C)CO)C[C@@H](C)[C@H](CN(C)C(=O)NC1CCCCC1)OCCCC[C@@H](C)O2	/	2	/	/	-2	0
Cc1nnsc1NC(=O)OCc1ccc(C(C)(C)C)cc1	56*	-26	/	/	/	/
CCc1nc2ccccc2c(C(=O)OCC(=O)Nc2cccc(S(=O)(=O)N3CCOCC3)c2)c1C	97*	/	68*	/	/	/
Cc1ccc(N(C)S(=O)(=O)c2ccc(-c3cc(C)no3)s2)cc1	-9	-11	3	9	54*	0
O=C(CN1C(=O)CSc2ccc(S(=O)(=O)N3CCCCCC3)cc21)NCCc1ccccc1	6	1	-5	/	-11	0
Oc1ccccc1-c1n[nH]c(-c2ccccc2O)n1	77*	-93	-2	17	-47	6
Cc1ccc(C(=O)NNC(=S)NC(=O)c2ccc(Cl)cc2)cc1	-108	/	-37	/	/	/
Fc1ccccc1/C=N/n1cc(-c2ccccc2)[nH]c1=S	-1	-34	23	12	20	0
CC(=O)c1cccc(OCCN2C(=O)NC(C)(C)C2=O)c1	44	/	58*	1	/	/
O=C(CNC(=O)C1CCCCC1)OCC(=O)c1ccc(F)cc1	2	-3	9	-9	2	1
COC(=O)c1ccc(COc2ccccc2/C=C(\C#N)C(=O)Nc2c(C)cccc2C)cc1	61*	27	32	6	4	0
O=C(COc1ccc(C(=O)c2ccc(F)cc2)cc1)NCc1ccc(F)cc1	27	20	9	/	57*	0
CCN1C(=O)N(CC)c2cccc3cccc1c23	92*	-6	33	-22	4	0
O=C(CSc1nnnn1-c1ccccc1Cl)Nc1ccc2c(c1)OCCO2	76*	-25	54*	15	17	0
O=C(Nc1nc(-c2ccccc2)c(C(=O)c2ccccc2)s1)c1ccc(S(=O)(=O)N2CCCCC2)cc1	52*	-2	15	-6	8	0
O=C(NCCn1cc(CN2C(=O)COC[C@H]2c2ccccc2)nn1)Nc1ccccc1	/	/	/	/	-5	/
N#C[C@H]1[C@H](c2ccc(C#Cc3ccccc3F)cc2)[C@H](CO)N1C(=O)C1CC1	/	62*	/	-1	-36	0
CCOC(=O)C1=NNC(C(=O)c2ccc(C)cc2)C1c1ccc(OC)cc1 (stereo unspecified)	72*	/	6	/	/	/
CC(=O)c1ccc(N/N=C(/C(N)=O)C2=NC(C)(C)Cc3ccccc32)cc1	44	24	30	3	/	0
